Rows were chosen to be rich in hits. Some 4.8% of all compounds tested hit in one or more screens of this group.
UCH37 DUB inh – human UCH37 deubiquitinating enzyme inhibition; Q9Y5K5; purified proteasome/UCH37, Ub-AMC cleavage fluorescence; inhibition, % (no concentration beside the values); 330,000 compounds, 0.33% hits; AID 588478;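 active = mean inhibition over replicate wells above about 20%, limit read from the data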;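 note: 0% = compound-free wells with enzyme and 100% = wells lacking proteasome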
Target sequence (Q9Y5K5 whole entry, looked up): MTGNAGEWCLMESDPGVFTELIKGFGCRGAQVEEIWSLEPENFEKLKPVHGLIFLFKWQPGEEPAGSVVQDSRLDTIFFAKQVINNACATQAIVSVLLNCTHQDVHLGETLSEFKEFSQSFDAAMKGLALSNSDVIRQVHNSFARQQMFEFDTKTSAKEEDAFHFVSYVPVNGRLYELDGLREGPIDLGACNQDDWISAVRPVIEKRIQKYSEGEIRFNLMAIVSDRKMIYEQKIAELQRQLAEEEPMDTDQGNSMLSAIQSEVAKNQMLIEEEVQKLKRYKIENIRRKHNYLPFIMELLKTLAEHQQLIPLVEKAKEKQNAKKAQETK
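Assay system: Proteasome-bound UCH37. Buffer or medium: pH 7.4 Tris-HCl (50 mM) with ovalbumin, ATP-MgCl2, DTT. Incubation: 30 min preincubation with enzyme, 25 min cleavage at room temperature. Measured by: fluorescence, ex 355 nm, em 460 nm. Read-out basis: percent inhibition. Control set: wells without proteasome as full block, compound-free enzyme plus substrate as uninhibited.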
ATG4B inh – ATG4B (human) cysteine protease inhibition; ATG4B cleavage of LC3-PLA2, NBD-HPC fluorescence, 1 h; inhibition, % at 8.33 µM; 340,000 compounds, 0.51% hits; Q9Y4P1; in the data active = inhibition above about 40%
ALR inh – blocks human ALR sulfhydryl oxidase activity. purified ALR, DTT oxidation, H2O2 HRP-luminol luminescence. inhibition, % (test concentration not listed). 290,000 compounds, 3.8% hits. AID 485317;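 active = mean replicate inhibition above about 79%, with every replicate also reaching it, limit read from the data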
NLRP3 yeast inh – inhibitors of NALP3 inflammasome in yeast; 330,000 compounds, 0.39% hits; Yeast reconstituted NLRP3/ASC/caspase-1, beta-gal luminescence, 24 h; inhibition, % at 10 µM; AID 2825;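 active = inhibition of 50% or more; inactive = inhibition below 50%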;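 note: plate controls were induced DMSO wells for no effect and uninduced yeast grown without galactose for full effect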
Calb FLC – affects C. albicans growth with fluconazole; C. albicans CaCi-2 + fluconazole, Alamar Blue growth, 48 h; growth inhibition, % (no concentration beside the values); 300,000 compounds, 0.57% hits;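 active = growth inhibition above about 58% in most replicates, limit read from the data, passing the limit was not always enough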;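 note: all wells also contain fluconazole at 8 µg/ml as a sub-toxic cotreatment; 0% = median of DMSO wells and 100% = median of geldanamycin control wells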
NALP1 yeast inh – inhibitors of NALP1 inflammasome in yeast. inhibition, % at 10 µM. S. cerevisiae NALP1/ASC/caspase-1 growth, X-gal OD620, 72 h. 280,000 compounds, 0.61% hits; in the data active = inhibition mostly above about 24%, no sharp cut-off; inactive = mostly below about 32%
Active calls of the source: *; ? = inconclusive; . = no result shown.

SMILES | UCH37 DUB inh | ATG4B inh | ALR inh | NLRP3 yeast inh | Calb FLC | NALP1 yeast inh
CCOC(=O)N1CCN(C(=O)c2ccc3c(c2)N(Cc2ccc(F)cc2)CCS3)CC1 | -60 | 3 | 98* | 11 | 15 | 12
Cc1sc2nc(CSc3ccc([N+](=O)[O-])cc3)[nH]c(=O)c2c1C | 2 | . | 99* | 7 | 2 | -4
O=C(Cc1cccs1)NN=Cc1ccc(OCc2ccccc2)cc1 | 3 | . | . | . | . | .
CC1(C)COC(/C=C/c2ccc([N+](=O)[O-])cc2)=N1 | 2 | -9 | . | . | 4 | 89*
Cc1ccsc1C=NNC(=O)c1ccc2nc[nH]c2c1 | 10 | . | . | . | . | .
Cc1ccc(Cc2cnc(N3C(=N)SC(c4ccccc4)C3=O)s2)cc1 (stereo not given) | -2 | -1 | 1 | 3 | 0 | 6
COc1ccc(N=Cc2ccc[nH]2)cc1 | 3 | 12 | -11 | 7 | -2 | 36*
COc1cc(/C=N/n2c(=S)[nH]nc(C)c2=O)cc([N+](=O)[O-])c1O | . | 7 | 13 | -62 | 5 | 1
CCN(CC)C(=S)SSC(=S)N(CC)CC | 2 | -7 | 97* | 31 | 100* | 102*
COc1cc(C2(c3ccc(O)c(OC)c3)C(=O)Nc3c(C)cc(Br)cc32)ccc1O | 3 | -2 | 80* | 10 | 2 | .
Nc1n[nH]c(-c2ccc(F)cc2)n1 | 3 | -11 | -12 | 0 | ? | 1
O=C(CSCC(=O)N1CCOCC1)Nc1nc(-c2ccc3c(c2)OCO3)cs1 | 6 | -18 | 97* | 10 | -2 | -23
CCOC(=O)c1[nH]c2ccc(C)cc2c1NC(=O)CN1CCCCC1 | -9 | 1 | 98* | 12 | -2 | 0
Cc1ccccc1C(=O)NCC(=O)NNC(=S)NC(=O)c1ccccc1 | 1 | -2 | 98* | 10 | -1 | -9
COc1cccc(NC(=O)COc2ccc3c(c2)CCC3)c1 | 0 | 4 | -5 | 28 | 100* | 20
CC(=NNC(=O)CNC(=O)Cc1ccc(Cl)cc1)c1ccco1 | 1 | . | . | . | . | .
CC(=NN=C(N)c1nonc1N)c1ccc2c(c1)OCO2 | 6 | . | . | . | . | .
CCN(CC)c1ccc(/C=C2\SC(N)=NC2=O)cc1 | 6 | 4 | 99* | 21 | -1 | -12
CCOc1ccc(C=NNC(=O)C(C)N(c2ccc(OC)cc2)S(C)(=O)=O)cc1 (stereo not given) | 8 | . | . | . | . | .
COc1ccc(C=NNC(=O)C2C(=O)NCC2c2ccccc2)c(OC)c1 (stereo not given) | 7 | . | . | . | . | .
CCOc1ccccc1C(=O)N[C@H](C(=O)Nc1cc(S(=O)(=O)N(C)C)ccc1OC)C(C)C | 3 | -1 | -3 | -3 | 2 | 24*
COc1ccc(CNC(=O)CSCc2cnn(-c3ccccc3)c2-n2cccc2)cc1 | 0 | 17 | -24 | -8 | 41 | 10
COc1ccc(/C=C2/C(=O)ON=C2c2ccccc2)cc1OC | 1 | -10 | 23 | 18 | -9 | 1
COc1cnc(-c2ccccn2)nc1Oc1ccccc1 | 2 | -1 | -1 | 12 | 19 | 21*
COc1cc(CNc2ccc(N3CCCC3)cc2)cc(Cl)c1OC | 1 | 3 | 19 | 27 | 87* | -12
SMILES | UCH37 DUB inh | ATG4B inh | ALR inh | NLRP3 yeast inh | Calb FLC | NALP1 yeast inh
CCOC(=O)c1c(NC(=O)/C=C/C(=O)O)sc(C)c1-c1ccc(C(C)(C)C)cc1 | 16 | 15 | 97* | 5 | 41 | -3
N#Cc1c(N=Cc2cc(Br)cs2)sc2c1CCC2 | 2 | . | . | . | . | .
O=C(N/N=C/c1cccc(Oc2ccccc2)c1)c1cccc(Br)c1 | . | 2 | -6 | 36 | 9 | 9
COc1ccc(NC(=O)CSc2c3c(nc4ccccc24)CCC3)c(OC)c1 | 1 | -7 | 98* | 4 | 5 | 1
C#CCOCCOCCOCCNc1nc(N2CCN(C(=O)CCCCCCCCCCNC(=O)[C@@H](CCC(=O)O)n3cc(CCCCCN)nn3)CC2)nc(N2CCN(C(=O)CCCCCCCCCCNC(=O)[C@H](CCCCN)n3cc(C[C@@H](C)CC)nn3)CC2)n1 | . | 24 | -9 | 18 | . | .
COc1ccc(C=NNC(=O)CNS(=O)(=O)c2ccccc2)cc1 | 1 | . | . | . | . | .
Cc1cccc(NC(=S)NN=Cc2ccc(Cl)c([N+](=O)[O-])c2)c1 | 6 | . | . | . | . | .
CCC(=O)N1CCc2cc(S(=O)(=O)CCC(=O)Nc3nc(C)cs3)ccc21 | 0 | -9 | 99* | 20 | 3 | -68
O=C(Cn1cc2c(n1)CCCC2)NCCCN1CCN(Cc2ccccc2)CC1 | 3 | 7 | . | 12 | -1 | 0
